Screening data from PubChem.
The entries come from a sample that favours hits as a whole.
Phagocytosis inh: macrophage phagocytosis inhibition; J774A.1 macrophage IgG-bead phagocytosis, imaging; inhibition, % at 5 µM; 110,000 tested, 0.07% active; AID 1029;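 active = inhibition above the mean of the plate negative controls plus 5 SD, cut at about 13% in these data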;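 also: phagocytic index as fraction of beads internalized from green versus red external bead signal; plate controls were DMSO negative control for no effect and cytochalasin-D positive control for full effect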
CD11b adhes inh: CD11b/CD18-fibrinogen binding inhibition; P05107+P11215; K562 CD11b/CD18 adhesion to fibrinogen, ATPlite luminescence; Mn2+ added to activate the integrin; inhibition, % at 10 µM; 93,000 tested, 0.54% active;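 active = primary inhibition of 50% or more at 10 µM, then 40% or more on retest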
Mac1 fbg enh: CD11b/CD18-fibrinogen binding enhancement | AID 1499 | 93,000 tested, 0.07% active | K562 CD11b/CD18 adhesion to fibrinogen, ATPlite luminescence | activation, % at 10 µM;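 active = 10 µM primary screen giving 50% or more activity, confirmed by 40% or more on retest at that dose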
Ecoli WT expand: E. coli BW25113 growth inhibition, expanded screen; OD600 absorbance; AID 710; growth inhibition, % at 100 µM; 98,000 tested, 0.15% active;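 active = growth inhibition above about 50% at one test dose, limit read from the data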;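 also: growth measured after 20 h incubation at 37 °C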
tolC growth inh: E. coli tolC mutant growth inhibition. E. coli BW25113 tolC mutant growth, OD615. growth inhibition, % at 10 µM (by protocol). 65,000 tested, 2.2% active. AID 573;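 active = growth inhibition at or above a cutoff equal to the mean over every tested compound plus 3 SD, cut at about 60% in these data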;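 also: growth measured after 20 h incubation at 37 °C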
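Assay system: tolC-deleted E. coli BW25113. Medium: kanamycin-containing LB broth (50 µg/mL). Dosing: 10 µM final, single dose. Timing: bacterial growth with compound for 20 h at 37 °C. Detection: A615 absorbance measurement. Read-out basis: growth inhibition in percent.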
Numbers without * were called inactive; nt = no result given; ! = a repeat was not active.

SMILES	Phagocytosis inh	CD11b adhes inh	Mac1 fbg enh	Ecoli WT expand	tolC growth inh
Cc1ccc(S(=O)(=O)Cn2nnnc2CN2CCCC3(CCCCC3)C2)cc1	1	-5	0	-13	76*
CC(=O)NC(=S)Nc1cccc(S(=O)(=O)NC2=NCCC2)c1	-2	nt	nt	nt	nt
CN1CCN(C(=S)SCC(=O)Nc2nc(-c3ccccc3)c(-c3ccccc3)o2)CC1	-4	12	40	nt	nt
CCOCCCNC(=O)C(c1ccc(C)cc1)N(Cc1cccs1)C(=O)CNC(C)=O (centres undefined)	-13	nt	nt	nt	nt
Cc1ccc(-n2c(=O)[nH]cc(C(=O)Nc3ccc4c(c3)OCCO4)c2=O)cc1C	0	-30	0	-6	67*
COC(=O)c1ccc(OC)c(CSc2nnc(COc3ccccc3)o2)c1	-1	nt	nt	1	62*
CCOC(=O)C1=C(CC)Nc2ccccc2N=C1NC(=O)Nc1ccc(Cl)c(Cl)c1	-1	90*	-13	18	nt
Cc1cccc(S(=O)(=O)NNC(=O)c2sc(C)nc2C)c1	-2	nt	nt	nt	nt
CC(C)OCCCNC(=O)c1c(N)n(/N=C/c2cccs2)c2nc3ccccc3nc12	3	31	149*	-25	nt
CCOC(=O)CCSc1nc2c(c(C(F)(F)F)c1C#N)CCC2	-5	13	2	0	66*
CNC(=O)NC(=O)C(C)OC(=O)c1cc2c(s1)CCCCC2 (centres undefined)	-11	5	0	nt	nt
Cc1cc(C)c2ccc(N)nc2c1O	-6	-14	-2	96*	39
S=C(c1ccc(-c2ccc(Cl)c(Cl)c2)o1)N1CCOCC1	0	15	1	-5	65*
CCOc1ccc(-c2[nH]ncc2-c2ccc(OC)c(OC)c2)c(O)c1	3	25	-4	-1	40
CC1Cc2ccccc2N1C(=O)Cn1c(=O)oc2cc(S(=O)(=O)NC3CCCC3)ccc21 (centres undefined)	nt	3	8	-13	74*
CCCOc1ccc(C(=O)NCC(c2ccco2)N(C)C)cc1 (centres undefined)	-8	5	2	nt	nt
c1ccc(-c2noc(-c3cccc4ccccc34)n2)cc1	-1	nt	nt	2	70*
COC(=O)c1ccccc1NC(=O)c1ccc2c(c1)OCCO2	-2	-4	17	-5	89*
Cc1oc(C(C)(C)C)cc1C(=O)Nc1ccc2c(c1)OCCO2	-2	11	-3	1	80*
Cc1ccc(OCCCCn2cnc3ccccc32)c(C)c1	0	86*	-9	9	nt
Cc1cccc(-c2noc(CN(C(=O)c3ccc4c(c3)OCO4)C(C)C)n2)c1	4	12	3	0	13
O=C(CCNc1cc(Cl)cc(Cl)c1)c1ccco1	1	14	-8	27	85*
CN(C)CCCN(C(=O)c1cccs1)c1nc(-c2ccccc2)cs1	-1	19	2	7	4
CCC1CCC2(CC1)NC(=O)N(CC(=O)c1c(C)[nH]c3ccccc13)C2=O (centres undefined)	-8	9	0	nt	nt
N#C/C(=C(/O)c1ccco1)c1nc2ccccc2s1	-3	52*	-8	-2	nt
SMILES	Phagocytosis inh	CD11b adhes inh	Mac1 fbg enh	Ecoli WT expand	tolC growth inh
COc1ccc(-c2c3c(=O)n(C)c(=O)n(C)c3cn2-c2ccccc2)cc1	0	nt	nt	-8	96*
COc1ccc(-c2ccc(SCC(=O)NCc3ccco3)nn2)cc1	0	-2	-3	4	-10
S=C(NCCCN1CCOCC1)Nc1ccc(Cl)c(Cl)c1	-6	nt	nt	nt	nt
COC(=O)c1sccc1NC(=O)c1csc(C)c1	0	-30	-1	3	98*
CN(C)N1C(N)=C(C#N)C(c2cccnc2)C2=C1CCCC2=O (centres undefined)	0	nt	nt	nt	nt
Cn1c[n+](C)cc1-c1ccc(/C(N)=N/O)cc1	-2	nt	nt	nt	nt
COc1ccccc1-c1noc(CCC(=O)Nc2cccc(C(F)(F)F)c2)n1	nt	nt	nt	-8	65*
Cc1cc(C)c2ccc(C)[n+]([O-])c2c1O	0	-16	6	11	4
N#Cc1nc(COc2ccc(Cl)cc2)oc1N1CCCCCC1	2	6	6	-1	66*
C=CCn1c(SCC(=O)Nc2ccccc2OC)nnc1-c1ccco1	1	-43	7	-1	16
Cc1nnc(SCC(=O)N2c3ccccc3Sc3ccccc32)n1N	4	-12	1	-2	-8
Cc1ccc2ccc(S(=O)(=O)n3nc(C)cc3C)cc2c1	0	-35	5	6	78*
O=C(CSc1cccc2cccc(Cl)c12)NCc1cccs1	0	nt	nt	nt	nt
CCn1cc(Br)c(C(=O)Nc2ccc(C(=O)OC(C)C)cc2)n1	-2	1	-4	2	67*
Cc1ccc(C)c(OCCCCn2cnc3ccccc3c2=O)c1	-2	-5	-1	8	nt
Cc1cccc(-c2noc(CCC(=O)Nc3ccccc3)n2)c1	2	24	-2	8	38
Cc1ccc(N(CC(=O)NCCSc2nc3ccccc3s2)S(=O)(=O)c2ccccc2)c(C)c1	-8	nt	nt	nt	nt
O=c1c2ccccc2nc(SCc2cn3ccsc3n2)n1-c1ccccc1	-1	8	1	-15	44
CCOc1ccc(C(=O)N/N=C/c2ccc(-c3ccc(S(=O)(=O)Nc4ncccn4)cc3)o2)cc1	2	22	-2	-7	nt
CCN(C1CCCCC1)S(=O)(=O)c1ccc(OC)c(C)c1	-3	6	4	5	92*
N#C/C(C(N)=O)=c1/ccc2c(c1)N1C3=C(CCCC3)CC3CCCCC31N=2 (centres undefined)	5	10	-1	-29	18
Cc1c(C(=O)NC2CCCc3ccccc32)oc2ccc(S(=O)(=O)N3CCOCC3)cc12 (centres undefined)	4	8	57*	-11	15
N#Cc1ccc(/C=N/N=C(N)N)cc1	-2	2	2	7	nt
CCn1cc(C(=O)NCCc2ccccc2)c(=O)c2cc(F)c(N3CCN(C)CC3)cc21	1	1	0	33	-1
CC1CCN(C(=O)CCc2ccc(S(=O)(=O)NC(C)(C)C)cc2)CC1	-1	-4	-1	-6	nt
SMILES	Phagocytosis inh	CD11b adhes inh	Mac1 fbg enh	Ecoli WT expand	tolC growth inh
Cc1noc(C)c1S(=O)(=O)N(CCc1ccccc1)Cc1ccccc1	-3	0	0	-1	63*
Cc1ccc2c(c1)[nH]c1c(N3CCN(Cc4ccc5c(c4)OCO5)CC3)ncnc12	0	90	-11	nt	47
CCOC(=O)c1ccc(C(=O)OCC)c(NC(=S)Nc2ccc([N+](=O)[O-])cc2OC)c1	-6	53	-4	nt	nt
Cc1ccc(Cn2ncn3c(cc4ccccc43)c2=O)cc1	-3	-1	-7	1	65*
c1ccc2c(c1)oc1c(N3CCN(Cc4ccc5c(c4)OCO5)CC3)ncnc12	2	97	-12	-15	100*
COc1ccc(-c2csc(NC(=O)c3ccc(S(=O)(=O)N4CCc5ccccc5C4)cc3)n2)cc1	-8	nt	nt	nt	nt
C/C(=C\C(=O)c1ccc(Br)cc1)NCc1ccccc1	0	-15	0	-9	nt
O=C(NCCCc1ccccc1)c1ccccc1O	0	26	-3	26	67*
